“Also recorded” adds a separate entry of the source. Where two headings read alike, the source gives them in different places.
Key:
ERRα [1] = target: T1, ERRα (Homo sapiens, UniProt P11474); experiment: Cell-based; conditions: for ERRα activity (in words): HEK293 co-transfection luciferase
T1 sequence (P11474 1-423): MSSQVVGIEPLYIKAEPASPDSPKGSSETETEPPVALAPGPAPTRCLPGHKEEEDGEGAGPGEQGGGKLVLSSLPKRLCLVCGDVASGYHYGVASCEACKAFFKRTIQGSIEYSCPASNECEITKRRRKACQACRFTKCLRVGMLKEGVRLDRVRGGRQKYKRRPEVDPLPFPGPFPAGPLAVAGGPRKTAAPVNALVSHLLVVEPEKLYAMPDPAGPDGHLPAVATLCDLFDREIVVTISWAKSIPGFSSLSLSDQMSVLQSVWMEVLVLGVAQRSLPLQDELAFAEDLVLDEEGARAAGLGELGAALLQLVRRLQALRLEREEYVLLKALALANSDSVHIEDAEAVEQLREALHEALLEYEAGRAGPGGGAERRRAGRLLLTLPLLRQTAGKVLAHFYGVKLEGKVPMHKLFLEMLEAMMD

ERRγ [2] = target: T2, ERRγ (Homo sapiens, UniProt P62508); experiment: Cell-based; conditions: for ERRγ activity (in words): HEK293 co-transfection luciferase
T2 sequence (P62508 1-458): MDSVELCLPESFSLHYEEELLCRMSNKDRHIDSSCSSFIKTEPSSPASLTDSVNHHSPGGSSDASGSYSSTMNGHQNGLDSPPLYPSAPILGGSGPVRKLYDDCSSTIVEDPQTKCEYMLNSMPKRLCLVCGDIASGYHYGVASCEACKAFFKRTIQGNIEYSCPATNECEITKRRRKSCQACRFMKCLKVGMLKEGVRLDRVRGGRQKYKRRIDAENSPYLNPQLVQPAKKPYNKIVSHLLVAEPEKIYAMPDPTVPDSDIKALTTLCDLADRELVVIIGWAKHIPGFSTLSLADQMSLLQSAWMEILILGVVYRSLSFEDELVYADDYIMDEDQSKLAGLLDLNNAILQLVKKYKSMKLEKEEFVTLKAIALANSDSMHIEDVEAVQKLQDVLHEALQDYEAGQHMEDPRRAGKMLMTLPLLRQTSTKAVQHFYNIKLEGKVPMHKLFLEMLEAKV

[3] = tested on: ERR target genes PGC-1α, PGC-1β, CPT1α and PDK4; experiment: Gene expression; type: cell-based, mouse; conditions: C2C12 cells, 1 μM of tested compounds, 24 h
Method in brief: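 Confluent C2C12 myoblasts (DMEM, 10% FBS, 1% L-glutamine; 2.5 million cells per well) were treated 24 h with test compound in DMSO or with DMSO vehicle, in triplicate groups. Total RNA was column-extracted and 1 μg was reverse-transcribed. Transcripts were quantified by SYBR qPCR, with samples run in duplicate. Relative expression was calculated by ΔΔCt against 36b4 as the reference gene.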

ERRβ [4] = target: T3, ERRβ (Homo sapiens, UniProt O95718); experiment: Cell-based co-transfection ERR responsive luciferase reporter assay, ERRβ
T3 sequence (O95718 1-433): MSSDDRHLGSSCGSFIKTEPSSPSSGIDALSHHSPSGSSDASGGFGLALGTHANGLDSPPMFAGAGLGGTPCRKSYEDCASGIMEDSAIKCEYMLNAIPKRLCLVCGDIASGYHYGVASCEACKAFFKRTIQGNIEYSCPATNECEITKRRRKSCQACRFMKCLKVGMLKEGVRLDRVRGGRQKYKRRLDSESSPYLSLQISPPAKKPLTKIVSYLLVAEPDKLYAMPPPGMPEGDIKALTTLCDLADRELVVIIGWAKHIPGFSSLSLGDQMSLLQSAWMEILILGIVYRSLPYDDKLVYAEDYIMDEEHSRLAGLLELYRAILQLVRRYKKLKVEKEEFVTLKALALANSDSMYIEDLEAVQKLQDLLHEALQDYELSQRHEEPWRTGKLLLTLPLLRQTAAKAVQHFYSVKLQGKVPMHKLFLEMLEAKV

C2C12 cells = experiment: Cell viability assay, FITC Annexin V/PI flow cytometry; type: cell-based; conditions: 1 and 10 μM, 24 h
Method in brief: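 C2C12 mouse myoblasts were kept in DMEM with 10% FBS and 1% L-glutamine. They were seeded at 2.5 million cells per well and grown 24 h to confluence. Cells were exposed 24 h to test compound in DMSO at 1 or 10 μM, with a DMSO-only control, in triplicate. Harvested cells were stained with FITC-Annexin V and propidium iodide and analysed by flow cytometry for live/dead cells.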

ERRβ [5] = target: T3, ERRβ; conditions: cited from earlier work
ERRα [6] = target: T1, ERRα; conditions: cited from earlier work
ERRγ [7] = target: T2, ERRγ; conditions: cited from earlier work

SMILES: O=C(NN=Cc1ccccc1)c1ccccc1 [Compound 10]
- ERRα activity (in words) (ERRα [1]): complete loss of activity; also recorded: completely inactive
- ERRγ activity (in words) (ERRγ [2]): complete loss of activity; also recorded: completely inactive

SMILES: CN(C)c1ccc(C=NNC(=O)c2ccccc2)cc1 [Compound 11]
- ERRα activity (in words) (ERRα [1]): no ERRα activity; also recorded: inactive
- ERRγ activity (in words) (ERRγ [2]): activity was regained

SMILES: O=C(NN=Cc1ccccc1O)c1ccccc1 [Compound 13]
- ERRα activity (in words) (ERRα [1]): completely inactive
- ERRγ activity (in words) (ERRγ [2]): completely inactive

SMILES: O=C(N/N=C/c1ccccc1[N+](=O)[O-])c1ccccc1 [Compound 16, (E)-N’-(2-Nitrobenzylidene)benzohydrazide]
- PDK4 transcription [3]: potently upregulated
- expression of CPT1α [3]: significantly increased the expression
- fold more potent toward ERRα than 14 (ERRα [1]; compared to 14): ≈ 17 fold
- fold increase in potency toward ERRα compared to 15 (ERRα [1]; compared to 15): > 6 fold
- selectivity toward ERRγ over ERRα (ERRγ [2]; from EC50 values): 1.6 fold

SMILES: O=C(NN=Cc1ccccc1)c1ccccc1O [Compound 19]
- ERRα activity (in words) (ERRα [1]): moderately potent
- ERRγ activity (in words) (ERRγ [2]): moderately potent

SMILES: O=C(NN=Cc1ccccc1)c1ccc(Br)cc1 [Compound 21]
- ERRα activity (in words) (ERRα [1]): completely lost ERRα activity; also recorded: inactive
- ERRγ activity (in words) (ERRγ [2]): moderate ERRγ activity; also recorded: very weak

SMILES: Cc1ccccc1C(=O)NN=Cc1ccccc1 [Compound 23]
- ERRα activity (in words) (ERRα [1]): no activity

SMILES: Cc1ccc(C(=O)N/N=C/c2ccccc2)cc1 [Compound 24, (E)-N’-Benzylidene-4-methylbenzohydrazide]
- PDK4 transcription [3]: potently upregulated
- mRNA levels of PGC-1α [3]: increase the mRNA levels
- mRNA levels of PGC-1β [3]: increase the mRNA levels
- EC50 (ERRβ [4]): 0.162 µM
- Cell viability / signs of toxicity (C2C12 cells): No signs of toxicity; also recorded: did not show signs of toxicity

SMILES: O=C(N/N=C/c1ccccc1O)c1ccccc1O [Compound 27, (E)-2-Hydroxy-N’-(2-hydroxybenzylidene)benzohydrazide]
- EC50 (ERRβ [4]): 0.772 µM
- EC50 (ERRα [1]): 0.378 µM
- activity toward ERRα, folds higher than ERRβ (ERRα [1]; from EC50 values): ≈ 2 folds
- selectivity toward ERRα over ERRγ (ERRα [1]; from EC50 values): > 4 fold
- EC50 (ERRγ [2]): 1.65 µM
- Cell viability / signs of toxicity (C2C12 cells): No signs of toxicity; also recorded: did not show signs of toxicity

SMILES: Cc1ccccc1C(=O)N/N=C/c1ccccc1O [Compound 29, (E)-N’-(2-Hydroxybenzylidene)-2-methylbenzohydrazide]
- EC50 (ERRβ [4]): 0.583 µM
- EC50 (ERRα [1]): 0.453 µM
- EC50 (ERRγ [2]): 0.254 µM
- Cell viability / signs of toxicity (C2C12 cells): No signs of toxicity; also recorded: did not show signs of toxicity

SMILES: O=C(NN=Cc1ccccc1O)c1ccc(Cl)cc1 [Compound 31]
- ERRα activity (in words) (ERRα [1]): weak activity
- ERRγ activity (in words) (ERRγ [2]): weak activity

SMILES: Cc1ccc(C(=O)N/N=C/c2ccccc2O)cc1 [Compound 33, (E)-N’-(2-Hydroxybenzylidene)-4-methylbenzohydrazide]
- EC50 (ERRβ [4]): 0.123 µM
- EC50 (ERRα [1]): 0.483 µM
- EC50 (ERRγ [2]): 0.235 µM

SMILES: O=C(N/N=C/c1ccccc1[N+](=O)[O-])c1ccccc1 [Compound 34]
- ERRα activity (in words) (ERRα [1]): completely inactive
- ERRγ activity (in words) (ERRγ [2]): completely inactive

SMILES: COc1ccc(/C=N/NC(=O)c2ccc(Br)cc2)cc1 [Compound 35, (E)-4-Bromo-N’-(4-methoxybenzylidene)benzohydrazide]
- PDK4 transcription [3]: potently upregulated
- mRNA levels of PGC-1α [3]: increased the mRNA levels
- EC50 (ERRα [1]): 0.54 µM
- EC50 (ERRγ [2]): 0.398 µM

SMILES: O=C(N/N=C/c1ccccc1O)c1ccccc1O [Compound 36]
- ERRγ activity (in words) (ERRγ [2]): inactive

SMILES: O=C(N/N=C/c1ccccc1[N+](=O)[O-])c1ccc([N+](=O)[O-])cc1 [Compound 38, (E)-4-Nitro-N’-(2-nitrobenzylidene)benzohydrazide]
- EC50 (ERRα [1]): 0.646 µM
- fold decrease in potency against ERRα (ERRα [1]; compared to 16): ≈ 1.5 fold
- EC50 (ERRγ [2]): 0.26 µM

SMILES: O=C(N/N=C/c1cccs1)c1ccccc1 [Compound 42, (E)-N’-(Thiophen-2-ylmethylene)benzohydrazide]
- PDK4 transcription [3]: potently upregulated
- mRNA levels of PGC-1α [3]: increase the mRNA levels
- mRNA levels of PGC-1β [3]: increase the mRNA levels
- EC50 (ERRβ [4]): 1.19 µM
- activity toward ERRβ, folds higher than ERRα (ERRβ [4]; from EC50 values): 1.8 folds
- ERRα activity (in words) (ERRα [1]): weak agonistic effect
- ERRγ activity (in words) (ERRγ [2]): weak agonistic effect
- Cell viability / signs of toxicity (C2C12 cells): No signs of toxicity; also recorded: did not show signs of toxicity

SMILES: O=C(NN=Cc1ccnc2ccccc12)c1ccccc1 [Compound 46, quinolin-4-ylmethylene benzohydrazide]
- IC50 (ERRα [1]): 4.58 µM

SMILES: CC(C)c1ccc(/C=N/NC(=O)c2ccc(O)cc2)cc1 [GSK4716 (6)]
- EC50 (ERRβ [4]; read-out: ERRβ EC50, agonism, co-transfection luciferase reporter): 0.28 µM
- reported activity on ERRβ (ERRβ [5]): agonist
- ERRα activity (in words) (ERRα [1]): very weak activity
- reported activity on ERRα (ERRα [6]): no observed activity
- reported activity on ERRγ (ERRγ [7]): agonist
